Source: ChEMBL document CHEMBL1155849, “Cadinane sesquiterpenes from the leaves of Eupatorium adenophorum” (J Nat Prod, 2008)

Experiments:
Assay type in all cases: functional, cell-based
A2780 = assay: Cytotoxicity against human A2780 cells by MTT assay
How it was run: (§1)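 Cell proliferation was read out by MTT. The lines were HCT-8 (colon), Bel-7402 (hepatoma) and A2780 (ovarian), all of human origin. Values are reported as IC50.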

HCT-8 = assay: Cytotoxicity against human HCT8 cells by MTT assay; how it was run: as §1
Bel-7402 = assay: Cytotoxicity against human Bel7402 cells by MTT assay; how it was run: as §1

Row | Structure (SMILES) | IC50 (A2780) | IC50 (HCT-8) | IC50 (Bel-7402)
1 | CC1=C[C@H]2[C@@H](CC1)[C@H](C)C[C@H](O)[C@@]2(O)C(C)C | 1.7 µM | 2 µM | 1.7 µM
2 | CC1=C[C@@H]2C3=C(C)C(=O)O[C@H]3C[C@@H](C)[C@@H]2CC1=O | > 5 µM | > 5 µM | > 5 µM
3 | CC1=C[C@@H]2C3=C(C)C(=O)O[C@]3([C@@]34C[C@@H](C)[C@@H]5CC(=O)C(C)=C[C@@H]5C3=C(C)C(=O)O4)C[C@@H](C)[C@@H]2CC1=O | > 5 µM | > 5 µM | > 5 µM
4 | CC1=C[C@@H]2C3=C(C)COO[C@@]3(O)C[C@@H](C)[C@@H]2CC1=O | > 5 µM | > 5 µM | > 5 µM
